Experimental data taken from ChEMBL document CHEMBL4052823, “Extra Sugar on Vancomycin: New Analogues for Combating Multidrug-Resistant Staphylococcus aureus and Vancomycin-Resistant Enterococci” (J Med Chem, 2018).
Values after ≈ are worked out from the molar mass of the structure shown. Active and inactive are the calls of the source. No cut-off for these calls is given here.

Tests used:
Staphylococcus aureus [1] = experiment: Antibacterial activity against vancomycin/methicillin-susceptible Staphylococcus aureus Newman […] after 24 hrs by broth microdilution method; format: functional
Outline: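 Broth microdilution in cation-adjusted Mueller-Hinton II broth. […] Each well received ~10^5 CFU of exponential-phase bacteria and was incubated at 37 °C for 24 h. MIC was taken as the lowest concentration giving complete growth inhibition, interpreted per CLSI.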

Staphylococcus aureus [2] = experiment: Antibacterial activity against healthcare-associated methicillin-resistant/vancomycin-intermediate Staphylococcus aureus Mu50 after 24 hrs by broth microdilution method; format: functional; conditions: Mu50, 24 h
Outline: (§1)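 Broth microdilution in cation-adjusted Mueller-Hinton II broth. DMSO stocks were diluted in broth and twofold serially from 128 to 0.0625 μg/mL or lower. Each well was inoculated with ~10^5 CFU of exponential-phase bacteria and incubated at 37 °C for 24 h. MIC was the lowest concentration giving complete growth inhibition, read per CLSI. Growth controls contained broth plus DMSO.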

Enterococcus faecium [3] = experiment: Antibacterial activity against glycopeptide-resistant Enterococcus faecium Efm-HS-0649 vanA after 24 hrs by broth microdilution method; format: functional; conditions: Efm-HS-0649, 24 h; outline: as §1
Enterococcus faecium [4] = experiment: Antibacterial activity against glycopeptide-resistant Enterococcus faecium Efm-HS-06188 vanA after 24 hrs by broth microdilution method; format: functional; conditions: Efm-HS-06188, 24 h; outline: as §1
Enterococcus faecium [5] = experiment: Antibacterial activity against glycopeptide-resistant Enterococcus faecium Efm-HS-0847 vanM after 24 hrs by broth microdilution method; format: functional; conditions: Efm-HS-0847, 24 h; outline: as §1
Enterococcus faecium [6] = experiment: Antibacterial activity against glycopeptide-resistant Enterococcus faecium Efm-HS-08257 vanM after 24 hrs by broth microdilution method; format: functional; conditions: Efm-HS-08257, 24 h; outline: as §1
Enterococcus faecium [7] = experiment: Antibacterial activity against glycopeptide-resistant Enterococcus faecium Efm-HS-vb01 vanB after 24 hrs by broth microdilution method; format: functional; conditions: Efm-HS-vb01, 24 h; outline: as §1
L02 = experiment: Cytotoxicity against human HL7702 cells assessed as decrease in cell viability at 10 to 100 uM after 72 hrs by CCK8 assay; format: cell-based; conditions: l02, 72 h
Outline: (§2)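 HK-2 and HL-7702 cells were seeded at ~5000 cells/well, incubated overnight, then exposed to compound at final 10, 50 and 100 μM for 72 h. CCK-8 was added for 1.5 h at 37 °C and OD450 read. Viability was OD treated / OD untreated × 100, with triplicates.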

HK-2 = experiment: Cytotoxicity against human HK2 cells assessed as decrease in cell viability at 10 to 100 uM after 72 hrs by CCK8 assay; format: cell-based; conditions: hk-2, 72 h; outline: as §2
Staphylococcus aureus [8] = experiment: Potency index, ratio of telavancin MIC90 to test compound MIC90 for vancomycin/methicillin-susceptible Staphylococcus aureus Newman […]; format: functional
Staphylococcus aureus [9] = experiment: Antibacterial activity against methicillin-resistant Staphylococcus aureus USA300 LAC infected in BALB/c mouse assessed as increase in mouse survival rate at 7 mg/kg, ip administered as single dose after 10 days relative to control; format: functional, organism-based
Outline: (§3)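 Female BALB/c mice, 6−8 weeks old, were anesthetized with pentobarbital and infected retro-orbitally with ~2.35 × 10^8 CFU of exponential-phase USA300 LAC, 15 per group. A single 7 mg/kg ip dose was given 1 h after infection. Deaths were recorded daily to build survival curves.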

Staphylococcus aureus [10] = experiment: Antibacterial activity against methicillin-resistant Staphylococcus aureus USA300 LAC infected in BALB/c mouse assessed as mouse survival rate at 7 mg/kg, ip administered as single dose measured after 10 days relative to control; format: functional; conditions: for survival at 7 mg/kg: 240 h; outline: as §3
Staphylococcus aureus [11] = experiment: Antibacterial activity against healthcare-associated methicillin-resistant/vancomycin-intermediate Staphylococcus aureus Mu50 infected in BALB/c mouse assessed as decrease in liver CFU levels at 7 mg/kg, ip administered twice in 24 hrs interval measured after 5 days; format: functional, organism-based
Outline: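 Female BALB/c mice, 6−8 weeks old, were anesthetized with pentobarbital and infected retro-orbitally with ~3.8 × 10^8 CFU of exponential-phase Mu50, 12 per group. Treatment started 1 h post-infection: 7 mg/kg ip in sterile water, two doses 24 h apart. At day 5 mice were euthanized and liver homogenates plated on TSA for CFU counts. Groups were compared by two-tailed Mann−Whitney test.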

[12] = Clearance in CD1 mouse at 5 mg/kg, iv; format: ADME, organism-based; conditions: in vivo
Outline: (§4)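 Fasted male CD-1 mice (18−22 g), 5 mg/kg single dose into the tail vein, 6 per group. Blood sampled at 0.25, 0.75, 2, 4, 8 and 24 h and analysed by UPLC-MS/MS. T1/2, AUClast, AUCINF_obs, CL_obs, MRTINF_obs and VSS_obs were calculated for each animal from its time−concentration curve.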

[13] = Half life in CD1 mouse at 5 mg/kg, iv; format: ADME, organism-based; conditions: in vivo; outline: as §4
[14] = AUClast in CD1 mouse at 5 mg/kg, iv; format: ADME, organism-based; design: dose 5 mg/kg, route intravenous, time 0 - last; conditions: in vivo; outline: as §4
[15] = AUC (infinity) in CD1 mouse at 5 mg/kg, iv; format: ADME, organism-based; design: dose 5 mg/kg, route intravenous, time infinity; conditions: in vivo; outline: as §4
[16] = MRT (infinity) in CD1 mouse at 5 mg/kg, iv; format: ADME, organism-based; conditions: in vivo; outline: as §4
[17] = Volume of distribution at steady state in CD1 mouse at 5 mg/kg, iv; format: ADME, organism-based; conditions: in vivo, read-out: Vdss
Outline: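 Fasted male CD-1 mice (18−22 g), 5 mg/kg single dose into the tail vein, 6 per group. T1/2, AUClast, AUCINF_obs, CL_obs, MRTINF_obs and VSS_obs were calculated for each animal from its time−concentration curve.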

Blood = experiment: Drug uptake in CD1 mouse blood at 5 mg/kg, iv; format: ADME, organism-based; conditions: in vivo; outline: as §4

| Structure (SMILES) | MIC90 (Staphylococcus aureus [1]) [µg/mL] | MIC90 (Staphylococcus aureus [2]) [µg/mL] | MIC (Enterococcus faecium [3]) [µg/mL] | MIC (Enterococcus faecium [4]) [µg/mL] | MIC (Enterococcus faecium [5]) [µg/mL] | MIC (Enterococcus faecium [6]) [µg/mL] | MIC (Enterococcus faecium [7]) [µg/mL] | Activity (L02) | Activity (HK-2) | Activity (Staphylococcus aureus [11]) | clearance [12] [mL/min/kg] | Vd [17] [L/kg] | also measured |
| --- | --- | --- | --- | --- | --- | --- | --- | --- | --- | --- | --- | --- | --- |
| CN[C@H](CC(C)C)C(=O)N[C@H]1C(=O)N[C@@H](CC(N)=O)C(=O)N[C@H]2C(=O)N[C@H]3C(=O)N[C@H](C(=O)N[C@H](C(=O)O)c4cc(O)c(CNCCO[C@@H]5O[C@H](CO)[C@H](O)[C@H](O)[C@H]5O)c(O)c4-c4cc3ccc4O)[C@H](O)c3ccc(c(Cl)c3)Oc3cc2cc(c3O[C@@H]2O[C@H](CO)[C@@H](O)[C@H](O)[C@H]2O[C@H]2C[C@](C)(NCc3ccc(-c4ccc(Cl)cc4)cc3)[C@H](O)[C@H](C)O2)Oc2ccc(cc2Cl)[C@H]1O | 0.06 (≈ 0.0318 µM) | 0.25 (≈ 0.133 µM) | 4 (≈ 2.12 µM) | 2 (≈ 1.06 µM) | 16 (≈ 8.49 µM) | 4 (≈ 2.12 µM) | 0.12 (≈ 0.0637 µM) | Non-Toxic | Non-Toxic |  |  |  |  |
| CCCCCCCCCCN[C@@]1(C)C[C@H](O[C@H]2[C@H](Oc3c4cc5cc3Oc3ccc(cc3Cl)[C@@H](O)[C@@H](NC(=O)[C@@H](CC(C)C)NC)C(=O)N[C@@H](CC(N)=O)C(=O)N[C@H]5C(=O)N[C@H]3C(=O)N[C@H](C(=O)N[C@H](C(=O)O)c5cc(O)c(CN[C@H]6C(O)O[C@H](CO)[C@H](O)[C@@H]6O)c(O)c5-c5cc3ccc5O)[C@H](O)c3ccc(c(Cl)c3)O4)O[C@H](CO)[C@@H](O)[C@@H]2O)O[C@@H](C)[C@H]1O (stereo partly specified) | 0.03 (≈ 0.0168 µM) | 0.25 (≈ 0.14 µM) | 8 (≈ 4.49 µM) | 8 (≈ 4.49 µM) | 32 (≈ 18 µM) | 16 (≈ 8.99 µM) | 0.5 (≈ 0.281 µM) |  |  |  |  |  | Ratio (Staphylococcus aureus [8]): 8 - 16 |
| CN[C@H](CC(C)C)C(=O)N[C@H]1C(=O)N[C@@H](CC(N)=O)C(=O)N[C@H]2C(=O)N[C@H]3C(=O)N[C@H](C(=O)N[C@H](C(=O)O)c4cc(O)c(CNCCO)c(O)c4-c4cc3ccc4O)[C@H](O)c3ccc(c(Cl)c3)Oc3cc2cc(c3O[C@@H]2O[C@H](CO)[C@@H](O)[C@H](O)[C@H]2O[C@H]2C[C@](C)(NCc3ccc(-c4ccc(C(F)(F)F)cc4)cc3)[C@H](O)[C@H](C)O2)Oc2ccc(cc2Cl)[C@H]1O | 0.015 (≈ 0.00854 µM) | 0.12 (≈ 0.0683 µM) | 1 (≈ 0.569 µM) | 1 (≈ 0.569 µM) | 4 (≈ 2.28 µM) | 2 (≈ 1.14 µM) | ≤ 0.06 |  |  |  |  |  | Activity (Staphylococcus aureus [9]): Active |
| CCCCCCCCCCNCCN[C@@]1(C)C[C@H](O[C@H]2[C@H](Oc3c4cc5cc3Oc3ccc(cc3Cl)[C@@H](O)[C@@H](NC(=O)[C@@H](CC(C)C)NC)C(=O)N[C@@H](CC(N)=O)C(=O)N[C@H]5C(=O)N[C@H]3C(=O)N[C@H](C(=O)N[C@H](C(=O)O)c5cc(O)c(CNCP(=O)(O)O)c(O)c5-c5cc3ccc5O)[C@H](O)c3ccc(c(Cl)c3)O4)O[C@H](CO)[C@@H](O)[C@@H]2O)O[C@@H](C)[C@H]1O [TELAVANCIN] | 0.25 (≈ 0.142 µM) | 1 (≈ 0.57 µM) | 4 (≈ 2.28 µM) | 8 (≈ 4.56 µM) | 4 (≈ 2.28 µM) | 0.12 (≈ 0.0684 µM) | 1 (≈ 0.57 µM) | Toxic | Non-Toxic | Active | 5.1 |  | Activity (Staphylococcus aureus [10]): Active |
| CN[C@H](CC(C)C)C(=O)N[C@H]1C(=O)N[C@@H](CC(N)=O)C(=O)N[C@H]2C(=O)N[C@H]3C(=O)N[C@H](C(=O)N[C@H](C(=O)O)c4cc(O)cc(O)c4-c4cc3ccc4O)[C@H](O)c3ccc(c(Cl)c3)Oc3cc2cc(c3O[C@@H]2O[C@H](CO)[C@@H](O)[C@H](O)[C@H]2O[C@H]2C[C@](C)(NCc3ccc(-c4ccc(C(F)(F)F)cc4)cc3)[C@H](O)[C@H](C)O2)Oc2ccc(cc2Cl)[C@H]1O |  |  |  |  |  |  |  |  |  |  | 1.24 | 0.509 | half-life [13]: 6.04 h; AUC(0-t) [14]: 64200 ng·h/mL; AUC(0-inf) [15]: 67500 ng·h/mL; MRT inf [16]: 6.83 h; Drug uptake (Blood): > 1 µg/mL |
| CN[C@H](CC(C)C)C(=O)N[C@H]1C(=O)N[C@@H](CC(N)=O)C(=O)N[C@H]2C(=O)N[C@H]3C(=O)N[C@H](C(=O)N[C@H](C(=O)O)c4cc(O)c(CNCCO[C@H]5O[C@H](CO)[C@@H](O)[C@H](O)[C@@H]5O)c(O)c4-c4cc3ccc4O)[C@H](O)c3ccc(c(Cl)c3)Oc3cc2cc(c3O[C@@H]2O[C@H](CO)[C@@H](O)[C@H](O)[C@H]2O[C@H]2C[C@](C)(NCc3ccc(-c4ccc(Cl)cc4)cc3)[C@H](O)[C@H](C)O2)Oc2ccc(cc2Cl)[C@H]1O | 2 (≈ 1.06 µM) | 4 (≈ 2.12 µM) | 0.5 (≈ 0.265 µM) | 1 (≈ 0.53 µM) | 2 (≈ 1.06 µM) | 0.12 (≈ 0.0637 µM) | 2 (≈ 1.06 µM) |  |  |  |  |  |  |
| CN[C@H](CC(C)C)C(=O)N[C@H]1C(=O)N[C@@H](CC(N)=O)C(=O)N[C@H]2C(=O)N[C@H]3C(=O)N[C@H](C(=O)N[C@H](C(=O)O)c4cc(O)c(CN[C@H]5C(O)O[C@H](CO)[C@H](O)[C@@H]5O)c(O)c4-c4cc3ccc4O)[C@H](O)c3ccc(c(Cl)c3)Oc3cc2cc(c3O[C@@H]2O[C@H](CO)[C@@H](O)[C@H](O)[C@H]2O[C@H]2C[C@](C)(NCc3ccc(-c4ccc(Cl)cc4)cc3)[C@H](O)[C@H](C)O2)Oc2ccc(cc2Cl)[C@H]1O (stereo partly specified) | 0.03 (≈ 0.0163 µM) | 0.12 (≈ 0.0652 µM) | 2 (≈ 1.09 µM) | 2 (≈ 1.09 µM) | 8 (≈ 4.35 µM) | 4 (≈ 2.17 µM) | 0.25 (≈ 0.136 µM) |  |  | Active | 7 | 1.75 | Ratio (Staphylococcus aureus [8]): 8 - 16; survival at 7 mg/kg (Staphylococcus aureus [10]): 93.3%; half-life [13]: 3.81 h; AUC(0-t) [14]: 12100 ng·h/mL; AUC(0-inf) [15]: 12200 ng·h/mL; MRT inf [16]: 4.18 h; Drug uptake (Blood): > 1 µg/mL |
| CN[C@H](CC(C)C)C(=O)N[C@H]1C(=O)N[C@@H](CC(N)=O)C(=O)N[C@H]2C(=O)N[C@H]3C(=O)N[C@H](C(=O)N[C@H](C(=O)O)c4cc(O)cc(O)c4-c4cc3ccc4O)[C@H](O)c3ccc(c(Cl)c3)Oc3cc2cc(c3O[C@@H]2O[C@H](CO)[C@@H](O)[C@H](O)[C@H]2O[C@H]2C[C@](C)(N)[C@H](O)[C@H](C)O2)Oc2ccc(cc2Cl)[C@H]1O [VANCOMYCIN] | 2 (≈ 1.38 µM) | 8 (≈ 5.52 µM) | > 128 | > 128 | > 128 | > 128 | 64 (≈ 44.2 µM) | Toxic | Toxic | inactive | 68.7 | 3.08 | survival at 7 mg/kg (Staphylococcus aureus [10]): 6.67% |
